Series [1] deals with Plasmodium falciparum. Briefly: Antimalarial activity against chloroquine-sensitive Plasmodium falciparum D6 assessed as growth inhibition after 18 hrs by [3H]-hypoxanthine uptake assay. Format: functional, organism-based. The gist of the method: (§1)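 P. falciparum clones D6, W2 and TM91C235; modified semiautomated microdilution. Compounds in DMSO, diluted in RPMI 1640 with 10% human plasma, tested over (1.56-100) x 10^-9 M; final DMSO 0.25-0.5%. Inoculum 0.5% parasitemia, 1% hematocrit. 24 h incubation, then [3H]-hypoxanthine added, further 18 h. Harvested and read by scintillation counting; IC50 by nonlinear regression.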

A short description of series [2]: Elimination half life in ICR mouse at 80 mg/kg, po. The class given is ADME, organism-based. To be noted: in vivo, read-out: beta t1/2 (converted). The arrangement: dose 80 mg/kg, route oral. The gist of the method:
(§2)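 Male 7-week-old ICR mice, 23–28 g, given a single intragastric dose of 80 mg/kg in DD water (100 µL/20 g). Three mice per time point; whole blood taken by cardiac puncture into lithium heparin tubes and spun to plasma. Parameters come from plasma concentration–time curves of parent drug. t1/2 = ln2/kel from the log plot. AUC by linear trapezoidal rule, extrapolated to infinity; MRT = AUMC/AUC.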

The test system of series [3] is Plasmodium falciparum. The series can be described thus: Antimalarial activity against chloroquine-resistant Plasmodium falciparum C235 assessed as growth inhibition after 18 hrs by [3H]-hypoxanthine uptake assay. Format: functional, organism-based. The gist of the method:
as §1

In a further series the test system is HepG2. The series can be described thus: Cytotoxicity against human HepG2 cells after 48 hrs by MTT assay. Format: cell-based. Particulars: HepG2, 48 h. The gist of the method:
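HepG2 cells in supplemented MEM, plated at 9570 cells/well in 384-well format and incubated overnight at 37 °C, 5% CO2. Twelve duplicate 1.6-fold dilutions, 57–10,000 ng/ml, incubated 48 h. MTT added for 1 h at room temperature in the dark, formazan dissolved in acidified isopropanol, absorbance read. IC50 by sigmoidal variable-slope nonlinear regression; tryptanthrin control.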
Background: Tetrazolium dyes change colour on reduction, which living cells bring about.

Series [4] is described as follows: AUCinfinity in ICR mouse at 80 mg/kg, po. The class given is ADME, organism-based. The arrangement: time infinity, dose 80 mg/kg, route oral. To be noted: plasma. The gist of the method: as §2
The nature of series [5]: Tmax in ICR mouse at 80 mg/kg, po. The class given is ADME, organism-based. The arrangement: dose 80 mg/kg, route oral. Particulars: in vivo. The gist of the method:
as §2

Series [6] in a line: Cmax in ICR mouse at 80 mg/kg, po. The class given is ADME, organism-based. The arrangement: dose 80 mg/kg, route oral. Particulars: in vivo. The gist of the method: as §2
Series [7] can be described thus: Apparent oral clearance in ICR mouse at 80 mg/kg. Format: ADME, organism-based. The arrangement: dose 80 mg/kg, route oral. Particulars: in vivo.
The next series deals with Mus musculus. Briefly: Toxicity in mouse infected with erythrocytic stage of chloroquine resistant Plasmodium berghei ANKA up to 160 mg/kg, po qd administered on day 3, 4 and 5 post infection measured over 30 days. To be noted: in vivo, 720 h. The arrangement: dose 160 mg/kg, route oral. Format: organism-based, Erythrocyte. The gist of the method:
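Male mice of 16-20 g infected intraperitoneally with CQ-resistant P. berghei ANKA (5 x 10^6 infected erythrocytes). Oral dosing once daily on days 3-5, five mice per group. Animals followed for 30 days by blood films; mice losing >20% body weight sacrificed.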

A further series has as its system Salmonella typhi. Briefly: Mutagenicity in Salmonella typhi by Ames test. Format: toxicity, organism-based. To be noted: salmonella enterica subsp. enterica […].
Another series addresses hERG (KCNH2) (Homo sapiens, UniProt Q12809). The series can be described thus: Inhibition of human ERG expressed in CHL cells assessed as tail current at 10 uM after 7 mins by patch clamp assay relative to control. Format: cell-based. To be noted: CHL cells expressing human ERG. In general terms: In patch-clamp work, channel activity is measured electrically.
Series [8] can be described thus: Half life in mouse liver microsomes at 1 uM by LC/MS analysis. The class given is ADME. The gist of the method: (§3)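 Compound at 1 µM final, diluted from […], with 0.5 mg/mL pooled human or mouse liver microsomes, NADP, MgCl2 and 0.1 M PBS pH 7.4. Reaction started with 1 U/mL G6PD and shaken at 37 °C. Aliquots quenched in cold acetonitrile at 0, 10, 20, 30 and 60 min and quantified by LC/MS. Half-life from log plot of total ion chromatogram area remaining.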
For orientation: Liver microsomes are a subcellular fraction often used to study metabolism.

Series [9] has as its system Plasmodium berghei. Briefly: Antimalarial activity against erythrocytic stage of chloroquine resistant Plasmodium berghei ANKA infected in mouse assessed as cure rate at 60 mg/kg, po qd administered on day 3, 4 and 5 post infection measured 3 times per week for 30 days, starting from day 3 by Thompson test. The class given is functional, organism-based. The arrangement: dose 60 mg/kg. The gist of the method: (§4)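 Male mice of 16-20 g inoculated intraperitoneally with 5 x 10^6 erythrocytes infected with CQ-resistant P. berghei ANKA. Drug given orally as a suspension once daily on days 3, 4 and 5 post-infection, five mice per dose. Blood films from day 3, three times weekly for 30 days. Cure means parasite-negative on day 30 or surviving 30 days. Mice losing >20% body weight sacrificed.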

Series [10] is described as follows: Mean residence time in ICR mouse at 80 mg/kg, po. The class given is ADME, organism-based. The arrangement: dose 80 mg/kg, route oral. Particulars: in vivo. The gist of the method:
as §2

Series [11] deals with Plasmodium falciparum. The series can be described thus: Antimalarial activity against chloroquine-resistant Plasmodium falciparum W2 assessed as growth inhibition after 18 hrs by [3H]-hypoxanthine uptake assay. The class given is functional, organism-based. The gist of the method: as §1
A short description of series [12]: Half life in human liver microsomes at 1 uM by LC/MS analysis. Format: ADME. The gist of the method:
as §3

A short description of series [13]: Apparent volume of distribution during terminal phase in ICR mouse at 80 mg/kg, po. The class given is ADME, organism-based. Details: dose 80 mg/kg, route oral. Particulars: in vivo, read-out: Vz/F.
The nature of series [14]: AUClast in ICR mouse at 80 mg/kg, po. Format: ADME, organism-based. Particulars: plasma. The arrangement: time 0 - last, dose 80 mg/kg, route oral.
For series [15], the system named is Plasmodium berghei. The series can be described thus: Antimalarial activity against erythrocytic stage of chloroquine resistant Plasmodium berghei ANKA infected in mouse assessed as cure rate at 120 mg/kg, po qd administered on day 3, 4 and 5 post infection measured 3 times per week for 30 days, starting from day 3 by Thompson test. Format: functional, organism-based. The arrangement: dose 120 mg/kg. The gist of the method: as §4

For series [16], the system named is Plasmodium berghei. The series can be described thus: Antimalarial activity against erythrocytic stage of chloroquine resistant Plasmodium berghei ANKA infected in mouse assessed as reduction of parasitemia at 160 mg/kg, po qd administered on day 3, 4 and 5 post infection measured 2 days post last dose relative to control. The class given is functional. The arrangement: scale not given: the % may be the effect or the level left. The gist of the method: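 Male mice of 16-20 g inoculated intraperitoneally with 5 x 10^6 erythrocytes infected with CQ-resistant P. berghei ANKA. Drug given orally as a suspension once daily on days 3, 4 and 5 post-infection, five mice per dose. Parasitemia followed by blood films from day 3, three times weekly for 30 days; infected untreated mice served as negative controls.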

The subject of series [17] is Plasmodium berghei. The series can be described thus: Antimalarial activity against erythrocytic stage of chloroquine resistant Plasmodium berghei ANKA infected in mouse assessed as cure rate at 160 mg/kg, po qd administered on day 3, 4 and 5 post infection measured 3 times per week for 30 days, starting from day 3 by Thompson test. Format: functional, organism-based. Details: dose 160 mg/kg. The gist of the method: as §4

The test system of series [18] is Plasmodium falciparum. The series can be described thus: Potency index, ratio of chloroquine IC50 to compound IC50 for chloroquine-resistant Plasmodium falciparum W2. Format: functional.

Converted amounts (≈) assume the structure as drawn. The source made the active and inactive calls. No cut-off for these calls is given here. Some results are limits rather than exact numbers.

Chain of hERG (KCNH2) (Q12809 whole entry): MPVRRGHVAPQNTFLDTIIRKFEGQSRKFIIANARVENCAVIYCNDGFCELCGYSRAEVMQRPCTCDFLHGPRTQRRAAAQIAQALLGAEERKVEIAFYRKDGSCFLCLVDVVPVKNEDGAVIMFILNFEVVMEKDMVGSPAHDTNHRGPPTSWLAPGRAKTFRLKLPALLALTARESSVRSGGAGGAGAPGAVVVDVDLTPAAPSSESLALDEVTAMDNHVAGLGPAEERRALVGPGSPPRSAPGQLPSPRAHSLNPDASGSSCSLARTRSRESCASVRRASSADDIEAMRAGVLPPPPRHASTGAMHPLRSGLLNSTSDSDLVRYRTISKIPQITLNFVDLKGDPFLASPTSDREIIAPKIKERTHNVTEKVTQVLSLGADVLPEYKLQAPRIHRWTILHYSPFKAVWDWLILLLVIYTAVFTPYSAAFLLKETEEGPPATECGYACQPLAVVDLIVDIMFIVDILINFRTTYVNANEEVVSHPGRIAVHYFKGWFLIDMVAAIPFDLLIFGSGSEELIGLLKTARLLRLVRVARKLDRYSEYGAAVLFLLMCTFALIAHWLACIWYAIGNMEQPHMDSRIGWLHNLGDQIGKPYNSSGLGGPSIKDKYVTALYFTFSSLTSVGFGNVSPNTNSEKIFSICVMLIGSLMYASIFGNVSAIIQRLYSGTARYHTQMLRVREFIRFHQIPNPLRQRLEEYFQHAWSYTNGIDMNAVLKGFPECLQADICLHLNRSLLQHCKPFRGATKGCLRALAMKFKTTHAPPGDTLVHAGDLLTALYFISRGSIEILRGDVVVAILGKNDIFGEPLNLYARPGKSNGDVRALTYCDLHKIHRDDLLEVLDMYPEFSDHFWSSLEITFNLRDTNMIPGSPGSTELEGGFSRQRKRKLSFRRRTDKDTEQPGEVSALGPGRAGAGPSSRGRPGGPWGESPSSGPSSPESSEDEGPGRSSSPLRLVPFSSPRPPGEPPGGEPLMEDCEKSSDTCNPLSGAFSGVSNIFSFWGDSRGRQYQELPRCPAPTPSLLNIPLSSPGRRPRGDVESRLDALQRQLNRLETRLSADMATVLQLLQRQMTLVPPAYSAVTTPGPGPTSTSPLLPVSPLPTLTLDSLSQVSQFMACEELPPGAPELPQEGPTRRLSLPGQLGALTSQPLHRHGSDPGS

Regarding `CCN(CC)CCC/N=C(\C)N(CCCN(CC)CC)c1c2ccc(Cl)cc2nc2ccc(OC)nc12`, the IC50 (as a rule, the point on the concentration scale where inhibition reaches its midpoint) with Plasmodium falciparum [1] came to 1.3 nM; in the series with Plasmodium falciparum [3] it was 5.1 nM; with HepG2 it was 3.04 µg/mL (≈ 5.78 µM); with Plasmodium falciparum [11], 9.5 nM. Besides, the half-life in series [2] was 47.5 h. Moreover, the AUC(0-inf) – broadly, total exposure, with the tail of the curve extrapolated – in series [4] is 8950 ng·h/mL. Also, the Tmax (commonly the time from dosing to the highest level) in series [5] worked out at 2 h. Moreover, the Cmax (in general, the maximum level reached in the sampled fluid or tissue) in series [6] was found to be 222 ng/mL. Moreover, in series [7], the CL/F (in general, the apparent clearance, not corrected for the fraction that reaches the circulation) was 150 mL/min/kg. The Activity entry in the series with Mus musculus and in the series with Salmonella typhi was “Non-toxic” in each case. On hERG (KCNH2), the inhibition (in general, the change of the read-out against control, counted positive when it falls) at 7 min, 10 µM is 13.8%. Besides, the half-life at 1 µM in [8] and in series [12] was > 1 h in each case. In addition, the outcome in the series with Plasmodium berghei [9] and in the series on Plasmodium berghei [15] was Active. Besides, the MRT (usually a mean duration of stay, worked out from the concentration-time curve) in series [10] stood at 22.1 h. Further, in series [13], the Vd/F is 610 L/kg. Further, the AUC(0-t) (as a rule, exposure summed from dosing to a finite time, without extrapolation to infinity) in series [14] is 4930 ng·h/mL.
`C/C(=N/c1ccnc2cc(Cl)ccc12)NCCCN1CCCCC1`: the IC50 in the series with Plasmodium falciparum [1] was determined as 25 nM; in the series with Plasmodium falciparum [3], 14 nM; with HepG2, 23.3 µg/mL (≈ 67.5 µM); in the series with Plasmodium falciparum [11] it was 36 nM. Moreover, the Activity is 95.4% in the series on Plasmodium berghei [16] and “Non-toxic” in the series with Mus musculus. The result with Plasmodium berghei [17] was inactive. Further, on hERG (KCNH2), the inhibition at 7 min, 10 µM amounted to 27.7%. Moreover, the half-life at 1 µM in series [8] is 0.417 h; in series [12], > 1 h.
For `CCN(CC)CCCN/C(=N\c1ccnc2cc(Cl)ccc12)c1ccccc1`, the IC50 with Plasmodium falciparum [1] was 1.8 nM; with Plasmodium falciparum [3] it was 3.3 nM; with HepG2, 5.08 µg/mL (≈ 12.9 µM); in the series on Plasmodium falciparum [11], 7.2 nM. Besides, the “Ratio IC50” value in the series on Plasmodium falciparum [18] was 50. Also, on hERG (KCNH2), the inhibition at 7 min, 10 µM amounted to 100%. In addition, the half-life at 1 µM worked out at 0.267 h in [8] and 0.35 h in series [12].
In the case of `CN(C)CCCN/C(=N\c1ccnc2cc(Cl)ccc12)c1ccccc1`, the 50% inhibitory concentration (IC50) in the series with Plasmodium falciparum [1] worked out at 2.1 nM; in the series on Plasmodium falciparum [3] it was 3.4 nM; in the series with HepG2, 5.13 µg/mL (≈ 14 µM); with Plasmodium falciparum [11] it was 9.2 nM. Besides, the Activity entry in the series with Salmonella typhi was “Non-toxic”. The “Ratio IC50” value in the series with Plasmodium falciparum [18] was determined as 50. For the same compound, at hERG (KCNH2), the inhibition at 7 min, 10 µM was determined as 90.6%. Moreover, the half-life at 1 µM in series [8] was 0.867 h; in series [12], > 1 h.
In the case of `CCN(CC)CCCN/C(=N\c1ccnc2cc(Cl)ccc12)C(C)C`, the IC50 in the series with Plasmodium falciparum [1] is 22 nM; in the series on Plasmodium falciparum [3], 25.8 nM; in the series on HepG2 it was > 24.2 µg/mL; with Plasmodium falciparum [11], 42 nM. Further, the half-life in series [2] was 6.66 h. The same compound came in with an AUC(0-inf) in [4] of 3620 ng·h/mL. For the same compound, the Tmax in [5] was 0.5 h. For the same compound, in series [6], the Cmax was 696 ng/mL. Moreover, in the series on Plasmodium berghei [17], the outcome was Active. Besides, the CL/F in [7] is 371 mL/min/kg. In addition, the Activity entry in the series with Mus musculus is “Non-toxic”. Further, the half-life at 1 µM in [8] and in series [12] was > 1 h each time. In [10], this compound registered an MRT of 7.64 h. Further, in series [13], the Vd/F is 214 L/kg. Further, the AUC(0-t) in [14] was 3510 ng·h/mL.

Source of the values: ChEMBL document CHEMBL3421610, “Antimalarial activity of 4-amidinoquinoline and 10-amidinobenzonaphthyridine derivatives” (J Med Chem, 2015).
